Experiment [1] concerns the target Human immunodeficiency virus type 1 integrase (Human immunodeficiency virus 1, UniProt Q7ZJM1). The experiment is described as follows: Inhibition of HIV1 integrase by ELISA. A digest of the protocol:
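HIV-1 integrase activity was read out by ELISA, and inhibition was expressed as an IC50.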

The test system of the next experiment is MCF7. The experiment is described as follows: Cytotoxicity against human MCF7 cells by MTT assay. Type of experiment: functional, cell-based.
Another experiment has as its system A549. The experiment is described as follows: Cytotoxicity against human A549 cells by MTT assay. Type of experiment: functional, cell-based.
The nature of experiment [2]: Cytotoxicity against human BCG823 cells by MTT assay. Type of experiment: functional, cell-based. In general terms: Formazan colour is commonly taken as a measure of viable cells.
For another experiment, the system named is BEL-7404 (Homo sapiens). The experiment is described as follows: Cytotoxicity against human BEL-7404 cells by MTT assay.

Chain of Human immunodeficiency virus type 1 integrase (Q7ZJM1 whole entry): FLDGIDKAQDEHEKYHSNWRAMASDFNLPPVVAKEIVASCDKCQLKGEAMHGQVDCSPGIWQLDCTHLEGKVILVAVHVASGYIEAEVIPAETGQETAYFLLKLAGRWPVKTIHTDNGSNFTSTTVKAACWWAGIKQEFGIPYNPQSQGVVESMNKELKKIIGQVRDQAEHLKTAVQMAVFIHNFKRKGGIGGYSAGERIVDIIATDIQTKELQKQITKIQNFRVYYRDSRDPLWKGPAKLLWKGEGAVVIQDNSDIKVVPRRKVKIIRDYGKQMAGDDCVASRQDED

A word on the IC50: it is the point on the concentration scale where inhibition reaches its midpoint. High values mean weaker potency in that assay, low ones greater potency in that assay. In experiment [1], `COc1cc(/C=C/C(=O)OC2CC3CCC2(C)C3(C)C)cc(Cl)c1O` (stereo not drawn) registered an IC50 greater than 100 µM.
As for `CCCCCCCCCCCCCCCCCCOC(=O)/C=C/c1ccc(O)c(O)c1`, the IC50 in experiment [1] is greater than 100 µM.
The same measure, in the same setting: with `CCC(C)OC(=O)/C=C/c1ccc(O)c(O)c1` (stereo not drawn) the figure was greater than 100 µM; with `CC(C)(COC(=O)/C=C/c1ccc(O)c(O)c1)[N+](=O)[O-]`, greater than 100 µM; with `CCOC(=O)/C=C/c1ccc(O)c(O)c1` [ETHYL CAFFEATE], greater than 100 µM.
Take `CC1(C)C2CCC1(C)C(OC(=O)/C=C/c1cc(O)c(O)c([N+](=O)[O-])c1)C2` (stereo not drawn): the IC50 in experiment [1] was greater than 100 µM.
Take `O=C(/C=C/c1ccc(O)c(O)c1)OC1CCCCC1`: the IC50 in the experiment on MCF7 was 30.3 µM; in the experiment on A549, 89.3 µM; in experiment [1], greater than 100 µM; in experiment [2], 97.6 µM; with BEL-7404 (Homo sapiens), 15.5 µM.
In experiment [1], `COc1cc(/C=C/C(=O)O)cc(Cl)c1O` had an IC50 greater than 100 µM.
In the case of `CCCCOC(=O)/C=C/c1ccc(O)c(O)c1` [BUTYL CAFFEATE], the IC50 in experiment [1] was greater than 100 µM.
With `COC(=O)/C=C/c1ccc(O)c(O)c1` [METHYLCAFFEATE], the IC50 in experiment [1] was greater than 100 µM.
Regarding `COc1cc(/C=C/C(=O)OC2CC3CCC2(C)C3(C)C)cc(Br)c1O` (stereo not drawn), in experiment [1], the IC50 is greater than 100 µM.
In experiment [1], `COc1c(O)ccc(/C=C/C(=O)OCCc2ccccc2)c1[N+](=O)[O-]` registered an IC50 greater than 100 µM.
Still for that read-out and setting: with `COc1c(O)ccc(/C=C/C(=O)O)c1[N+](=O)[O-]` the figure was greater than 100 µM.
`O=C(/C=C/c1ccc(O)c(O)c1)Oc1ccccc1`: the IC50 is 5.9 µM with MCF7; 75.9 µM in the experiment on A549; greater than 100 µM in experiment [1]; 56.6 µM in experiment [2]; 44.3 µM in the experiment with BEL-7404 (Homo sapiens).
`CCCOC(=O)/C=C/c1ccc(O)c(O)c1` had an IC50 in experiment [1] greater than 100 µM.
As to `CC(C)(C)OC(=O)/C=C/c1ccc(O)c(O)c1`, the IC50 in experiment [1] is greater than 100 µM.
The molecule `CCCCCCCOC(=O)/C=C/c1ccc(O)c(O)c1` registered an IC50 in experiment [1] greater than 100 µM.
On to `COc1cc(/C=C/C(=O)OCCc2ccccc2)cc([N+](=O)[O-])c1O`, for which the IC50 with MCF7 is greater than 300 µM; with A549, greater than 300 µM; in experiment [1], greater than 100 µM; in experiment [2] it was greater than 300 µM; in the experiment with BEL-7404 (Homo sapiens), greater than 300 µM.
For `O=C(O)/C=C/c1ccc(O)c(O)c1[N+](=O)[O-]`, in experiment [1], the half-maximal inhibitory concentration (IC50) is greater than 100 µM.
In experiment [1], `COc1cc(/C=C/C(=O)O)ccc1O` [FERULATE] yielded an IC50 greater than 100 µM.
For the molecule `O=C(/C=C/c1ccc(O)c(O)c1[N+](=O)[O-])OCCc1ccccc1`, the IC50 in the experiment on MCF7 was 28.8 µM; in the experiment with A549, 8.7 µM; in experiment [1], greater than 100 µM; in experiment [2], 27.8 µM; in the experiment with BEL-7404 (Homo sapiens) it was 10.2 µM.
Take `O=C(O)/C=C/c1cc(O)c(O)c([N+](=O)[O-])c1`: in experiment [1], the IC50 was 26.8 µM.
The molecule `COc1cc(/C=C/C(=O)OCCc2ccccc2)cc(Cl)c1O` gave an IC50 in experiment [1] greater than 100 µM.
Consider `CC1(C)C2CCC1(C)C(OC(=O)/C=C/c1ccc(O)c(O)c1[N+](=O)[O-])C2` (stereo not drawn), for which the IC50 was found to be 40.7 µM in the experiment on MCF7; 52.9 µM in the experiment on A549; 13.5 µM in experiment [1]; 117 µM in experiment [2]; 28.7 µM in the experiment on BEL-7404 (Homo sapiens).
As for `COc1cc(/C=C/C(=O)OC2CC3CCC2(C)C3(C)C)cc([N+](=O)[O-])c1O` (stereo not drawn), in experiment [1], the IC50 is greater than 100 µM.
For `O=C(/C=C/c1ccc(O)c(O)c1)OCCc1ccccc1` [CAFFEIC ACID PHENETHYL ESTER], the IC50 with MCF7 is 26.7 µM; in the experiment with A549, 83.6 µM; in experiment [1] it was greater than 100 µM; in experiment [2], 44.6 µM; with BEL-7404 (Homo sapiens), 5.5 µM.
Turning to `COc1cc(/C=C/C(=O)O)cc([N+](=O)[O-])c1O`, in experiment [1], the IC50 was greater than 100 µM.
In turn, `C#CCOC(=O)/C=C/c1ccc(O)c(O)c1` registered a concentration for half-maximal inhibition (IC50) in experiment [1] greater than 100 µM.
Molecule `CCCCCCC(C)OC(=O)/C=C/c1ccc(O)c(O)c1` (stereo not drawn) yielded an IC50 in experiment [1] greater than 100 µM.
Same read-out and setting: with `C=CCOC(=O)/C=C/c1ccc(O)c(O)c1` the figure was greater than 100 µM.
Consider `COc1cc(/C=C/C(=O)O)cc(Br)c1O`, for which the half-maximal inhibitory concentration (IC50) in experiment [1] is greater than 100 µM.
In the case of `COc1c(O)ccc(/C=C/C(=O)OC2CC3CCC2(C)C3(C)C)c1[N+](=O)[O-]` (stereo not drawn), the IC50 with MCF7 is 62.3 µM; in the experiment on A549 it was 21.1 µM; in experiment [1], greater than 100 µM; in experiment [2], 32.1 µM; in the experiment with BEL-7404 (Homo sapiens) it was 6.6 µM.
For the molecule `CC1(C)C2CCC1(C)C(OC(=O)/C=C/c1ccc(O)c(O)c1)C2` (stereo not drawn), the IC50 in the experiment with MCF7 is greater than 300 µM; in the experiment with A549 it was 19.5 µM; in experiment [1], 19.9 µM; in experiment [2], 101 µM; with BEL-7404 (Homo sapiens) it was 28.2 µM.
Regarding `O=C(/C=C/c1cc(O)c(O)c([N+](=O)[O-])c1)OCCc1ccccc1`, the IC50 with MCF7 is 12.3 µM; in the experiment with A549 it was 11.4 µM; in experiment [1], 25 µM; in experiment [2] it was 22.9 µM; with BEL-7404 (Homo sapiens), 59.7 µM.
Take `CC(C)OC(=O)/C=C/c1ccc(O)c(O)c1`: the IC50 in experiment [1] was greater than 100 µM.
Turning to `O=C(O)/C=C/c1ccc(O)c(O)c1` [CAFFEIC ACID], the IC50 in experiment [1] is greater than 100 µM.
Molecule `CCCCCCCCOC(=O)/C=C/c1ccc(O)c(O)c1` returned an IC50 in experiment [1] greater than 100 µM.
As to `O=C(/C=C/c1ccc(O)c(O)c1)Oc1ccc2ccccc2c1`, the half-maximal inhibitory concentration (IC50) in the experiment with MCF7 was 12.8 µM; in the experiment on A549, 50 µM; in experiment [1], greater than 100 µM; in experiment [2], 59.8 µM; with BEL-7404 (Homo sapiens), 58.1 µM.
The corresponding values for `O=C(/C=C/c1ccc(O)c(O)c1)OCc1ccccc1` [BENZYL CAFFEATE] are 14.1 µM, 27.3 µM, greater than 100 µM, 48.1 µM and 17.4 µM.
As to `COc1cc(/C=C/C(=O)OCCc2ccccc2)cc(Br)c1O`, the IC50 in the experiment with MCF7 is greater than 300 µM; in the experiment with A549 it was greater than 300 µM; in experiment [1], greater than 100 µM; in experiment [2], greater than 300 µM; in the experiment with BEL-7404 (Homo sapiens) it was greater than 300 µM.

The values above are taken from ChEMBL document CHEMBL1141001, “Synthesis of trans-caffeate analogues and their bioactivities against HIV-1 integrase and cancer cell lines” (Bioorg Med Chem Lett, 2008).
